# Results from ChEMBL document CHEMBL3124854, “Synthesis and evaluation of antiproliferative activity of a novel series of hydroxychavicol analogs” (Eur J Med Chem, 2014).
# Legend:
# [1] = system: HeLa; experiment: Cytotoxicity against human HeLa cells assessed as growth inhibition after 48 hrs by MTT assay; format: functional, cell-based
# Method in brief: (§1)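 MTT proliferation assay: 2 × 10³ cells per well seeded, 24 h incubation, then treated with analogs dissolved in DMSO and diluted in medium at […] for 48 h. Medium then replaced with fresh medium carrying MTT (5 mg/mL stock in PBS). IC50 taken as concentration inhibiting proliferation of 50% cells; SD between batches.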
# [2] = system: PC-3; experiment: Cytotoxicity against human PC3 cells assessed as growth inhibition after 48 hrs by MTT assay; format: functional, cell-based; conditions: PC-3, 48 h; method in brief: as §1
Structure (SMILES),IC50 [1],IC50 [2]
CC(=O)OCCCc1ccc(O)c(O)c1,22 µM,83 µM
C=CC(O)c1ccc(OCc2ccccc2)c(O)c1 (stereo not given),76 µM,–
CCC(OC(C)=O)c1ccc(OC(C)=O)c(OC(C)=O)c1 (stereo not given),53 µM,42 µM
CCC(OC(C)=O)c1ccc(O)c(OC(C)=O)c1 (stereo not given),40 µM,48 µM
CC(=O)OC/C=C/c1ccc(OCc2ccccc2)c(OC(C)=O)c1,42 µM,38 µM
COc1cc(CC(COC(C)=O)OC(C)=O)ccc1O (stereo not given),60 µM,–
C=CCOc1ccc(CC(COC(C)=O)OC(C)=O)cc1OC (stereo not given),96 µM,–
CC(=O)OC/C=C/c1ccc(OCc2ccccc2)c(O)c1,13 µM,3.5 µM
C=CCc1ccc(O)c(O)c1 [HYDROXYCHAVICOL],83 µM,55 µM
